Source: ChEMBL document CHEMBL5712914, “Selective Janus Kinase 1 Inhibition Is a Promising Therapeutic Approach for Lupus Erythematosus Skin Lesions” (Front Immunol, 2020)
One block for each compound: values may come before it. Active and inactive are the calls of the source.

Columns and labels:
[1] = biological target: T1, Tyrosine-protein kinase JAK3 (Homo sapiens, UniProt P52333); assay: Inhibition of JAK3 in endogenous nucleic acid-stimulated human HaCaT cells assessed as reduction in CXCL10 expression at 100 nM measured after 24 hrs by ELISA
T1 sequence (P52333 whole entry): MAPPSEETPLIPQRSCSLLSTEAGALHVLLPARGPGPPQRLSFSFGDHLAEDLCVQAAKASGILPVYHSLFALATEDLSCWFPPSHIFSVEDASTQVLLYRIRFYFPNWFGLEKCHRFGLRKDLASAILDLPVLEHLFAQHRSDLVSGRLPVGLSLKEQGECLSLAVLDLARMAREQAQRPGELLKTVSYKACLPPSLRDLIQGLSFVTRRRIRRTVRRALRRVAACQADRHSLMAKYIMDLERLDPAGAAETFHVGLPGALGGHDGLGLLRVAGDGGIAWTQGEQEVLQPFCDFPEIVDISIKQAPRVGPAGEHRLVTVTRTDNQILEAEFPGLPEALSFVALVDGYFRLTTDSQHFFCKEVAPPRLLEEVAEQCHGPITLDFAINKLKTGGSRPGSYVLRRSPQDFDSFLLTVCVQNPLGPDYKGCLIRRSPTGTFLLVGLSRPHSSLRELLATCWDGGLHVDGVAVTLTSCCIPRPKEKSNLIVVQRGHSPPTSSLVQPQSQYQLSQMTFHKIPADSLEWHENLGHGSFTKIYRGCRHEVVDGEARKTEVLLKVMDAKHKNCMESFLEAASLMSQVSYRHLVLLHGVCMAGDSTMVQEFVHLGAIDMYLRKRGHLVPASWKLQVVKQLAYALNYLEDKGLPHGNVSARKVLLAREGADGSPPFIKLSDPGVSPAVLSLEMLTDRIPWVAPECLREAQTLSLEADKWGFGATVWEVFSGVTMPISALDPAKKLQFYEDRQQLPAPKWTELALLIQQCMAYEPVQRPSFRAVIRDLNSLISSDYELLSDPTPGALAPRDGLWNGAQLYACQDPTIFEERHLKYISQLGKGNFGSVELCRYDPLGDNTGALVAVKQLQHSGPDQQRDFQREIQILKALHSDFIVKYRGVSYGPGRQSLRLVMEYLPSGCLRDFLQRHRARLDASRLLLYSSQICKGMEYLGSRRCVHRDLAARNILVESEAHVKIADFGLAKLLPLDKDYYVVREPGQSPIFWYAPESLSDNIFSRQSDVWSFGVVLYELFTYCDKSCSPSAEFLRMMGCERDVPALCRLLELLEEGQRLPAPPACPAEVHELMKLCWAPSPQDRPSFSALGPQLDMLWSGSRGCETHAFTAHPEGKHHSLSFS

[2] = biological target: Tyrosine-protein kinase JAK1 (Homo sapiens) (UniProt P23458); assay: Inhibition of JAK1 in endogenous nucleic acid-stimulated NHEK cells assessed as decrease in CXCL10 gene expression at 1 uM relative to control; assay type: cell-based
Outline: (§1)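 NHEK primary keratinocytes were stimulated with endogenous nucleic acids (eNA) and then treated with inhibitor at 1 μM final, 4 samples per condition. Gene expression was compared with untreated eNA-stimulated cells. Downregulation was defined as greater than twofold with p < 0.05 by Welch's t-test.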
Target sequence in this assay (P23458 whole entry): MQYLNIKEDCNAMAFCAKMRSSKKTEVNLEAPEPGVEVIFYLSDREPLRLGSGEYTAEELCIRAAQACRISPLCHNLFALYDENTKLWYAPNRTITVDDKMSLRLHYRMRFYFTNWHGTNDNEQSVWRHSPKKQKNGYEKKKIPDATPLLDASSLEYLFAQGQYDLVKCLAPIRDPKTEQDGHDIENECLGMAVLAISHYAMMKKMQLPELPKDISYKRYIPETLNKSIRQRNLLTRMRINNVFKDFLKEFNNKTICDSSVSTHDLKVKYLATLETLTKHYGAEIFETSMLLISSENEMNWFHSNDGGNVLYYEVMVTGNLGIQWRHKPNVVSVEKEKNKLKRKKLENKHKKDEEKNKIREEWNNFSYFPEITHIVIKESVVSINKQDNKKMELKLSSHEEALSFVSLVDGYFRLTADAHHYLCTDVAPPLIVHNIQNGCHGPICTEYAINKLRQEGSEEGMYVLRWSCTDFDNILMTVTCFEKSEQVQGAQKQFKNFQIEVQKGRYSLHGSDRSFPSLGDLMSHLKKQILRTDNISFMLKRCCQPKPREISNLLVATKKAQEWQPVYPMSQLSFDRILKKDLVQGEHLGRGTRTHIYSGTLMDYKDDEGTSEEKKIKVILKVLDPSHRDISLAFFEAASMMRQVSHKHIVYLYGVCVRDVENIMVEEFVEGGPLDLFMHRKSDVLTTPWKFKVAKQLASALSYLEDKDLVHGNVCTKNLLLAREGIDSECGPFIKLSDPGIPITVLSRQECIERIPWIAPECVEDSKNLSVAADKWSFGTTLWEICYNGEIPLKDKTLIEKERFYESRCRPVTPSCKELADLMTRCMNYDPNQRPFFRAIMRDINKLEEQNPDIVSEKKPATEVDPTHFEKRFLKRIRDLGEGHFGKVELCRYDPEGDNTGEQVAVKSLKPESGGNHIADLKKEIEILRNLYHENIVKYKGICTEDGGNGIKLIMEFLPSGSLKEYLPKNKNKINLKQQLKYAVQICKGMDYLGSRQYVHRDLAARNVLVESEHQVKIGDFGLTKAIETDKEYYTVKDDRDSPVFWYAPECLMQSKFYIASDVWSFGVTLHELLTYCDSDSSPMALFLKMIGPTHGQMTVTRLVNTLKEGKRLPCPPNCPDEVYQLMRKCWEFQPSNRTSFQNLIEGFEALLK

[3] = biological target: Tyrosine-protein kinase JAK1 (Homo sapiens) (UniProt P23458); assay: Inhibition of JAK1 in endogenous nucleic acid-stimulated NHEK cells assessed as decrease in CXCL11 gene expression at 1 uM relative to control; assay type: cell-based
Outline: as §1
Target sequence in this assay (P23458 whole entry): as above

[4] = biological target: Tyrosine-protein kinase JAK1 (Homo sapiens) (UniProt P23458); assay: Inhibition of JAK1 in endogenous nucleic acid-stimulated NHEK cells assessed as decrease in TRAIL gene expression at 1 uM relative to control; assay type: cell-based
Outline: as §1
Target sequence in this assay (P23458 whole entry): as above

[5] = biological target: Tyrosine-protein kinase JAK1 (Homo sapiens) (UniProt P23458); assay: Inhibition of JAK1 in endogenous nucleic acid-stimulated NHEK cells assessed as decrease in AIM2 gene expression at 1 uM relative to control; assay type: cell-based
Outline: as §1
Target sequence in this assay (P23458 whole entry): as above

[6] = biological target: Tyrosine-protein kinase JAK1 (Homo sapiens) (UniProt P23458); assay: Inhibition of JAK1 in endogenous nucleic acid-stimulated NHEK cells assessed as decrease in TREX1 gene expression at 1 uM relative to control; assay type: cell-based
Outline: as §1
Target sequence in this assay (P23458 whole entry): as above

[7] = test system: Mus musculus; assay: Improvement in CLE-like skin lesions in 450 mJ/cm2 UV-irradiated lupus-prone TREX1-/- mouse model assessed as reduction in erythema at 1 % administered topically for 7 days measured on day 4 and 7 post-dose; assay type: functional, organism-based; details: time 7.0 day
Outline: (§2)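 Topical treatment or placebo was given for 7 days, with n = 4 mice per group. Lesions were photographed daily and mice weighed every 2 days. Erythema, induration, scaling and lesion size were scored with the mouse-adapted revised CLASI (Mouse RCLASI) and reported as mean ± SEM.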

[8] = test system: Mus musculus; assay: Improvement in CLE-like skin lesions in 450 mJ/cm2 UV-irradiated lupus-prone TREX1-/- mouse model assessed as reduction in induration at 1 % administered topically for 7 days measured on day 4 and 7 post-dose; assay type: functional, organism-based; details: time 7.0 day
Outline: as §2

[9] = biological target: Tyrosine-protein kinase JAK1 (Homo sapiens) (UniProt P23458); assay: Inhibition of JAK1 in endogenous nucleic acid-stimulated NHEK cells assessed as decrease in BlyS gene expression at 1 uM relative to control; assay type: cell-based
Outline: as §1
Target sequence in this assay (P23458 whole entry): as above

[10] = biological target: Tyrosine-protein kinase JAK1 (Homo sapiens) (UniProt P23458); assay: Inhibition of JAK1 in endogenous nucleic acid-stimulated NHEK cells assessed as decrease in Caspase 10 gene expression at 1 uM relative to control; assay type: cell-based
Outline: as §1

[11] = test system: Mus musculus; assay: Improvement in CLE-like skin lesions in 450 mJ/cm2 UV-irradiated lupus-prone TREX1-/- mouse model assessed as reduction in scaling at 1 % administered topically for 7 days measured on day 4 and 7 post-dose; assay type: functional, organism-based; details: time 7.0 day
Outline: as §2

[12] = test system: Mus musculus; assay: Improvement in CLE-like skin lesions in 450 mJ/cm2 UV-irradiated lupus-prone TREX1-/- mouse model assessed as reduction in lession size at 1 % administered topically for 7 days measured on day 4 and 7 post-dose; assay type: functional, organism-based; details: time 7.0 day
Outline: as §2

[13] = test system: Mus musculus; assay: Improvement in CLE-like skin lesions in 450 mJ/cm2 UV-irradiated lupus-prone TREX1-/- mouse model assessed as reduction in CXCL10 gene expression in lesional skin at 1 % administered topically for 7 days relative to control; assay type: functional, organism-based; details: time 7.0 day
Outline: (§3)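 Lesional skin from TREX1–/– mice given the topical JAK1 inhibitor or placebo underwent gene expression analysis for IFN-associated genes. Differential expression was defined as a change greater than twofold with p < 0.05 by Welch's t-test against placebo.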

[14] = test system: Mus musculus; assay: Improvement in CLE-like skin lesions in 450 mJ/cm2 UV-irradiated lupus-prone TREX1-/- mouse model assessed as reduction in CXCL9 gene expression in lesional skin at 1 % administered topically for 7 days relative to control; assay type: functional, organism-based; details: time 7.0 day
Outline: as §3

[15] = test system: Mus musculus; assay: Improvement in CLE-like skin lesions in 450 mJ/cm2 UV-irradiated lupus-prone TREX1-/- mouse model assessed as reduction in CCL2 gene expression in lesional skin at 1 % administered topically for 7 days relative to control; assay type: functional, organism-based; details: time 7.0 day
Outline: as §3

[16] = test system: Mus musculus; assay: Improvement in CLE-like skin lesions in 450 mJ/cm2 UV-irradiated lupus-prone TREX1-/- mouse model assessed as reduction in CCL5 gene expression in lesional skin at 1 % administered topically for 7 days relative to control; assay type: functional, organism-based; details: time 7.0 day
Outline: as §3

[17] = test system: Mus musculus; assay: Improvement in CLE-like skin lesions in 450 mJ/cm2 UV-irradiated lupus-prone TREX1-/- mouse model assessed as reduction in CCL7 gene expression in lesional skin at 1 % administered topically for 7 days relative to control; assay type: functional, organism-based; details: time 7.0 day
Outline: as §3

[18] = test system: Mus musculus; assay: Improvement in CLE-like skin lesions in 450 mJ/cm2 UV-irradiated lupus-prone TREX1-/- mouse model assessed as reduction in CCL9 gene expression in lesional skin at 1 % administered topically for 7 days relative to control; assay type: functional, organism-based; details: time 7.0 day
Outline: as §3

[19] = test system: Mus musculus; assay: Improvement in CLE-like skin lesions in 450 mJ/cm2 UV-irradiated lupus-prone TREX1-/- mouse model assessed as reduction in IRF1 gene expression in lesional skin at 1 % administered topically for 7 days relative to control; assay type: functional, organism-based; details: time 7.0 day
Outline: as §3

[20] = test system: Mus musculus; assay: Improvement in CLE-like skin lesions in 450 mJ/cm2 UV-irradiated lupus-prone TREX1-/- mouse model assessed as reduction in IRF7 gene expression in lesional skin at 1 % administered topically for 7 days relative to control; assay type: functional, organism-based; details: time 7.0 day
Outline: as §3

[21] = test system: Mus musculus; assay: Improvement in CLE-like skin lesions in 450 mJ/cm2 UV-irradiated lupus-prone TREX1-/- mouse model assessed as reduction in IRF9 gene expression in lesional skin at 1 % administered topically for 7 days relative to control; assay type: functional, organism-based; details: time 7.0 day
Outline: as §3

[22] = test system: Mus musculus; assay: Improvement in CLE-like skin lesions in 450 mJ/cm2 UV-irradiated lupus-prone TREX1-/- mouse model assessed as reduction in IFIT1 gene expression in lesional skin at 1 % administered topically for 7 days relative to control; assay type: functional, organism-based; details: time 7.0 day
Outline: as §3

[23] = test system: Mus musculus; assay: Improvement in CLE-like skin lesions in 450 mJ/cm2 UV-irradiated lupus-prone TREX1-/- mouse model assessed as reduction in IFITM3 gene expression in lesional skin at 1 % administered topically for 7 days relative to control; assay type: functional, organism-based; details: time 7.0 day
Outline: as §3

[24] = test system: Mus musculus; assay: Improvement in CLE-like skin lesions in 450 mJ/cm2 UV-irradiated lupus-prone TREX1-/- mouse model assessed as improvement in epidermal thickness at 1 % administered topically for 7 days by H and E staining based histological analysis; assay type: functional, organism-based; details: time 7.0 day
[25] = test system: Mus musculus; assay: Improvement in CLE-like skin lesions in 450 mJ/cm2 UV-irradiated lupus-prone TREX1-/- mouse model assessed as improvement in infiltrating dermal immune cells at 1 % administered topically for 7 days by H and E staining based histological analysis; assay type: functional, organism-based; details: time 7.0 day
Outline: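 Lesional skin from the topically treated or placebo-treated groups was processed for H&E and anti-CD45 immunohistology and viewed at ×400. Dermal infiltrate was graded as a CD45 inflammation score. Values are mean ± SEM and were compared by Mann-Whitney U test.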

[26] = biological target: Tyrosine-protein kinase JAK1 (Homo sapiens) (UniProt P23458); assay: Inhibition of JAK1 in endogenous nucleic acid-stimulated human HaCaT cells assessed as reduction in CXCL10 expression at 1 uM measured after 24 hrs by ELISA
Target sequence in this assay (P23458 whole entry, looked up): as the sequence (P23458 whole entry) above

inhibition (INH) [1]: Not Active
Structure (SMILES): CN(C)C(=O)/C(C#N)=C/c1ccc(-c2nc3cnc4[nH]ccc4c3n2C2CCCCC2)o1

fold change (FC) [2]: > 2 | fold change (FC) [3]: > 2 | fold change (FC) [4]: > 2 | fold change (FC) [5]: > 2 | fold change (FC) [6]: > 2 | fold change (FC) [9]: > 2 | fold change (FC) [10]: > 2 | inhibition (INH) [26]: Active
Structure (SMILES): N#CCC1(n2cc(-c3ncnc4[nH]ccc34)cn2)CN(C2CCN(C(=O)c3ccnc(C(F)(F)F)c3F)CC2)C1 [ITACITINIB]
Activity [7]: Active | Activity [8]: Active | Activity [11]: Active | Activity [12]: Active | Activity [13]: Active | Activity [14]: Active | Activity [15]: Active | Activity [16]: Active | Activity [17]: Active | Activity [18]: Active | Activity [19]: Active | Activity [20]: Active | Activity [21]: Active | Activity [22]: Active | Activity [23]: Active | Activity [24]: Active | Activity [25]: Active
